Source: ChEMBL document CHEMBL1159049, “Novel small molecule bradykinin B1 receptor antagonists. Part 3: hydroxyurea derivatives” (Bioorg Med Chem Lett, 2010)
Values after ≈ are worked out from the molar mass of the structure shown.

Legend:
[1] = Half life in Wistar rat at 1 mg/kg, iv […]; format: ADME, organism-based; settings: in vivo
Outline: (§1)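 Male Wistar rats dosed at 1 mg/kg iv (group 1) and 1 mg/kg po (group 2). Plasma aliquots precipitated with methanol containing a structural analogue as internal standard, then analyzed by HPLC-MS/MS for time/concentration values. PK parameters (terminal t1/2, CL, F) derived from these profiles.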

[2] = Clearance in Wistar rat at 1 mg/kg, iv […]; format: ADME, organism-based; settings: in vivo; outline: as §1
[3] = molecular target: T1, B1 bradykinin receptor (Homo sapiens, UniProt P46663); assay: Antagonist activity at bradykinin B1 receptor in human IMR90 cells assessed as inhibition of des-Arg-bradykinin-mediated calcium mobilization; format: functional, cell-based, IMR-90; settings: in the assay text read “des-Arg-kallidin-mediated” for “des-Arg-bradykinin-mediated”
T1 sequence (P46663 whole entry): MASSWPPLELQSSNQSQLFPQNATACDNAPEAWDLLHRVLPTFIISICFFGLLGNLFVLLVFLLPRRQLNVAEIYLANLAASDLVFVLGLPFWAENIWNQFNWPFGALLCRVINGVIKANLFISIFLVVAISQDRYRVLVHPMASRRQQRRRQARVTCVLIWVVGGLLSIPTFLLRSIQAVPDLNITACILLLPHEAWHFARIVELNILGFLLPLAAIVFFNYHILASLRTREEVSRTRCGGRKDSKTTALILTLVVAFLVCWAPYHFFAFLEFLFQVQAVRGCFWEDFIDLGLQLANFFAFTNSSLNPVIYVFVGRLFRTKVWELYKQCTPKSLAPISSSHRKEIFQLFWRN
Outline: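 Human lung fibroblast IMR-90 cells pretreated with IL-1 beta; B1 receptor functional activity read as inhibition of DAKD-mediated calcium mobilization (CAM assay). Values are the numerical average of at least two experiments.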

[4] = Oral bioavailability in Wistar rat at 1 mg/kg; format: ADME, organism-based; settings: in vivo; outline: as §1
[5] = Apparent permeability from basolateral to apical side of human Caco-2 cell; format: ADME, cell-based
Outline: (§2)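 Bidirectional permeability through Caco-2 cell monolayers; Papp measured apical-to-basolateral and basolateral-to-apical, with efflux ratio taken as B–A over A–B.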

[6] = system: Caco-2; assay: Ratio of permeability from basolateral to apical side to apical to basolateral side in human Caco-2 cells; format: ADME, cell-based; outline: as §2
[7] = Compound remaining in PBS buffer after 5 days; format: physicochemical; settings: read-out: Stability
Outline: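 Chemical stability: compound incubated in PBS buffer at 50 °C for 5 days; percent remaining determined.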

[8] = Metabolic stability in rat liver microsomes after 1 hr; format: ADME, Microsome; settings: read-out: Stability
Outline: (§3)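 Incubation with human or rat liver microsomes for 1 h; percent parent remaining reported.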

[9] = system: Hepatocyte; assay: Cytotoxicity against human hepatocytes; format: cell-based
Outline: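 Cell viability in plateable cryopreserved human hepatocytes exposed to a range of concentrations up to 100 µM for 24 h at 37 °C; resazurin substrate, resorufin product detected by fluorimetry.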

[10] = species: Homo sapiens; assay: Protein binding in human plasma; settings: read-out: PPB (converted)
[11] = Apparent permeability from apical to basolateral side of human Caco-2 cell; format: ADME, cell-based; outline: as §2
[12] = Aqueous Solubility in PBS buffer; format: physicochemical
[13] = Metabolic stability in human liver microsomes after 1 hr; format: ADME, Microsome; settings: read-out: Stability; outline: as §3

Structure (SMILES): Cc1nc(-c2c(F)cc(Cl)cc2-c2cnc([C@@H](C)NC(=O)N(C)O)c(F)c2)no1
- half-life [1]: 12 min
- clearance [2]: 58 mL/min/kg
- IC50 [3]: 1.2 nM
- bioavailability [4]: 8%

Structure (SMILES): Cc1nc(-c2c(F)cc(Cl)cc2-c2cnc(CNC(=O)N(C)O)c(F)c2)no1
- IC50 [3]: 17 nM

Structure (SMILES): Cc1nc(-c2c(F)cccc2-c2cnc([C@@H](C)NC(=O)N(C)O)c(F)c2)no1
- IC50 [3]: 31 nM

Structure (SMILES): Cn1nnc(-c2c(F)cc(Cl)cc2-c2cnc(CNC(=O)N(O)C3CCCCC3)c(F)c2)n1
- IC50 [3]: 3.9 nM

Structure (SMILES): CC(C)N(O)C(=O)NCc1ncc(-c2cc(Cl)cc(F)c2-c2nnn(C)n2)cc1F
- IC50 [3]: 1 nM

Structure (SMILES): Cn1nnc(-c2c(F)cc(Cl)cc2-c2cnc(CNC(=O)N(O)C(C)(C)C)c(F)c2)n1
- IC50 [3]: 1.4 nM

Structure (SMILES): CN(O)C(=O)NCc1ncc(-c2cc(Cl)cc(F)c2-c2nnn(C)n2)cc1F
- IC50 [3]: 17 nM

Structure (SMILES): Cc1nc(-c2c(F)cc(Cl)cc2-c2cnc([C@@H](C)NC(=O)N(C)O)c(C)c2)no1
- IC50 [3]: 3.6 nM

Structure (SMILES): Cc1nc(-c2c(F)cc(Cl)cc2-c2ccc(CNC(=O)N(C)O)cc2)no1
- IC50 [3]: > 100 nM

Structure (SMILES): Cn1nnc(-c2c(F)cc(Cl)cc2-c2cnc(CNC(=O)NO)c(F)c2)n1
- IC50 [3]: 59 nM

Structure (SMILES): Cn1nnc(-c2c(F)cc(Cl)cc2-c2cnc(CNC(=O)N(O)C3CCC(F)(F)CC3)c(F)c2)n1
- Papp B→A [5]: 43 ×10⁻⁶ cm/s
- half-life [1]: 47 min
- Ratio [6]: < 3
- clearance [2]: 13 mL/min/kg
- IC50 [3]: 0.19 nM
- remaining at 120 h [7]: > 99%
- remaining at 1 h [8]: 84%
- Activity [9]: Non-toxic
- fraction unbound [10]: 0.013
- Papp A→B [11]: 24 ×10⁻⁶ cm/s
- solubility [12]: 39 µM (≈ 20 µg/mL)
- bioavailability [4]: 78%
- remaining at 1 h [13]: 61%

Structure (SMILES): Cn1nnc(-c2c(F)cc(Cl)cc2-c2cnc(CNC(=O)N(O)C(CF)CF)c(F)c2)n1
- half-life [1]: 80 min
- clearance [2]: 8 mL/min/kg
- IC50 [3]: 0.5 nM
- bioavailability [4]: 86%

Structure (SMILES): Cc1nc(-c2c(Cl)cc(Cl)cc2-c2cnc([C@@H](C)NC(=O)N(C)O)c(F)c2)no1
- IC50 [3]: 2.3 nM

Structure (SMILES): Cc1nc(-c2c(F)cc(Cl)cc2-c2ccc(CNC(=O)N(C)O)c(F)c2)no1
- IC50 [3]: 32 nM

Structure (SMILES): Cn1nnc(-c2c(F)cc(Cl)cc2-c2cnc(CNC(=O)N(O)C3CCCC3)c(F)c2)n1
- IC50 [3]: 0.8 nM

Structure (SMILES): CCN(O)C(=O)NCc1ncc(-c2cc(Cl)cc(F)c2-c2nnn(C)n2)cc1F
- IC50 [3]: 4.6 nM
